What all share (assay type): functional
The test system of one test is Salmonella typhi. As to the kind of experiment: Antibacterial activity against 10^8 CFU/mL Salmonella typhi MTCC 98 by broth microdilution method. In short, it runs like this:
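Broth microdilution in Mueller-Hinton broth with MTCC strains, inoculum adjusted by turbidity to 10⁸ CFU/mL. Compounds were diluted from DMSO. Primary screen used 500, 250 and 125 concentrations, and actives were serially diluted further. Tubes were incubated overnight at 37 °C. MIC was the lowest concentration with no visible growth. Clear tubes were subcultured overnight at 37 °C to judge bacteriostatic versus bactericidal.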
(Dilution methods test growth across graded concentrations, often in twofold steps.)

The next test deals with Streptococcus pyogenes. The experiment in a line: Antibacterial activity against 10^8 CFU/mL Streptococcus pyogenes MTCC 442 by broth microdilution method. In short, it runs like this: (§1)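 MTCC bacterial strains from IMTECH Chandigarh were grown in Mueller-Hinton broth, which was also used to dilute the compounds. Inoculum was turbidity-adjusted to 10⁸ CFU/mL, and DMSO served as diluent. Compounds from a 2000 stock were screened first at 500, 250 and 125; actives were retested in a second dilution series. Tubes were incubated overnight at 37 °C, and MIC was the lowest concentration with no visible growth. Clear tubes were subcultured overnight at 37 °C to tell bacteriostatic from bactericidal.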

The test system of a further test is Klebsiella pneumoniae. As to the kind of experiment: Antibacterial activity against 10^8 CFU/mL Klebsiella pneumoniae MTCC 109 by broth microdilution method. An outline of the steps:
as §1

The subject of another test is Escherichia coli. As to the kind of experiment: Antibacterial activity against 10^8 CFU/mL Escherichia coli MTCC 443 by broth microdilution method. An outline of the steps: as §1
The subject of the next test is Pseudomonas aeruginosa. As to the kind of experiment: Antibacterial activity against 10^8 CFU/mL Pseudomonas aeruginosa MTCC 1688 by broth microdilution method. An outline of the steps: as §1
For a further test, the system named is Staphylococcus aureus. As to the kind of experiment: Antibacterial activity against 10^8 CFU/mL Staphylococcus aureus MTCC 96 by broth microdilution method. An outline of the steps: as §1
A further test relates to Bacillus subtilis. The experiment in a line: Antibacterial activity against 10^8 CFU/mL Bacillus subtilis MTCC 441 by broth microdilution method. In short, it runs like this:
as §1

A further test deals with Aspergillus clavatus. The experiment in a line: Antifungal activity against 10^8 CFU/mL Aspergillus clavatus MTCC 1323 by broth microdilution method. An outline of the steps:
(§2)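 Fungal MTCC cultures came from IMTECH Chandigarh. Mueller-Hinton broth served as growth and dilution medium, with DMSO as diluent. Inoculum was set to 10⁸ CFU/mL by turbidity. Serial dilutions from a 2000 stock gave a primary screen at 500, 250 and 125, followed by a secondary dilution series for actives. MIC was the lowest concentration inhibiting growth.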

A further test has as its system Aspergillus niger. As to the kind of experiment: Antifungal activity against 10^8 CFU/mL Aspergillus niger MTCC 282 by broth microdilution method. An outline of the steps: as §2
In test [1] the test system is Mycobacterium tuberculosis. As to the kind of experiment: Antituberculosis activity against 5 x 10^4 inoculum per tube Mycobacterium tuberculosis H37Rv after 24 hrs by Lowenstein-Jensen method. In short, it runs like this: (§3)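 Conventional Lowenstein-Jensen method. Compound dilutions were made from a DMSO stock and added to liquid L-J medium, which was sterilized by inspissation. Tubes were incubated 24 h at 37 °C, then streaked with H37Rv (5 × 10⁴ bacilli per tube) harvested into 0.85% saline. Growth was checked at 12, 22 and 28 days at 37 °C against medium-only controls. MIC was the concentration giving no colonies or <20 colonies.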

In test [2] the test system is Mycobacterium tuberculosis. The experiment in a line: Antituberculosis activity against 5 x 10^4 bacilli per tube Mycobacterium tuberculosis H37Rv assessed as growth inhibition at 62.5 ug/mL incubated for 24 hrs measured after 28 days. The following applies: read-out: GI. An outline of the steps:
as §3

The next test has as its system Candida albicans. The experiment in a line: Antifungal activity against 10^8 CFU/mL Candida albicans MTCC 227 by broth microdilution method. An outline of the steps: as §2
In test [3] the test system is Mycobacterium tuberculosis. The experiment in a line: Antituberculosis activity against 5 x 10^4 bacilli per tube Mycobacterium tuberculosis H37Rv assessed as growth inhibition at 250 ug/mL incubated for 24 hrs measured after 28 days. The note with it: read-out: GI. In short, it runs like this: as §3
The test system of test [4] is Mycobacterium tuberculosis. The experiment in a line: Antituberculosis activity against 5 x 10^4 inoculum per tube Mycobacterium tuberculosis H37Rv assessed as growth inhibition at 500 ug/mL incubated for 24 hrs measured after 28 days. The note with it: read-out: GI. An outline of the steps:
as §3

Test [5] relates to Mycobacterium tuberculosis. The experiment in a line: Antituberculosis activity against 5 x 10^4 bacilli per tube Mycobacterium tuberculosis H37Rv assessed as growth inhibition at 1000 ug/mL incubated for 24 hrs measured after 28 days. The following applies: read-out: GI. In short, it runs like this:
as §3

In brackets after ≈: the same amount, converted by molar mass.

The text below walks through data of ChEMBL document CHEMBL1833842, “1,3-Dihydro-2H-indol-2-ones derivatives: design, synthesis, in vitro antibacterial, antifungal and antitubercular study” (2011).

Take GENTAMICIN: the MIC99 (in general, an inhibitory concentration at the 99% level, which refers to growth in some studies and to a panel of isolates in others) in the test with Salmonella typhi (Salmonella enterica subsp. enterica serovar Typhi) came out at 1 µg/mL; in the test with Streptococcus pyogenes, 0.5 µg/mL; with Klebsiella pneumoniae, 0.05 µg/mL; in the test with Escherichia coli it was 0.05 µg/mL; with Pseudomonas aeruginosa, 1 µg/mL; against Staphylococcus aureus it was 0.25 µg/mL. Also, the MIC99 against Bacillus subtilis was determined as 0.5 µg/mL.

`CC1=C(c2nnc(/N=C3\C(=O)Nc4ccc([N+](=O)[O-])cc43)s2)C(c2ccccc2)NC(=S)N1` (centres undefined): the MIC99 in the test with Salmonella typhi (Salmonella enterica) was found to be 100 µg/mL (≈ 209 µM); in the test on Streptococcus pyogenes, 200 µg/mL (≈ 419 µM); against Klebsiella pneumoniae it was 100 µg/mL (≈ 209 µM); against Escherichia coli, 62.5 µg/mL (≈ 131 µM); with Pseudomonas aeruginosa, 100 µg/mL (≈ 209 µM); with Staphylococcus aureus it was 100 µg/mL (≈ 209 µM). Also, the MIC99 against Bacillus subtilis is 100 µg/mL (≈ 209 µM). Also, the minimal inhibitory concentration (MIC) (usually the least concentration at which growth counts as inhibited) with Aspergillus clavatus came out at 250 µg/mL (≈ 524 µM); in the test on Aspergillus niger, 100 µg/mL (≈ 209 µM); in test [1] it was 62.5 µg/mL (≈ 131 µM); against Candida albicans, 250 µg/mL (≈ 524 µM). For the same compound, in [2], the inhibition of growth at 62.5 µg/mL was 99%.

Consider `CC1(C)S[C@@H]2[C@H](NC(=O)[C@H](N)c3ccccc3)C(=O)N2[C@H]1C(=O)O` [AMPICILLIN], for which the MIC99 in the test with Salmonella typhi (Salmonella enterica) amounted to 100 µg/mL (≈ 286 µM); with Streptococcus pyogenes, 100 µg/mL (≈ 286 µM); against Klebsiella pneumoniae, 100 µg/mL (≈ 286 µM); in the test on Escherichia coli, 100 µg/mL (≈ 286 µM); against Pseudomonas aeruginosa, 100 µg/mL (≈ 286 µM); in the test on Staphylococcus aureus it was 250 µg/mL (≈ 715 µM). The MIC99 against Bacillus subtilis is 100 µg/mL (≈ 286 µM).

Take `CC1=C(c2nnc(/N=C3\C(=O)Nc4ccc(Br)cc43)s2)C(c2ccccc2)NC(=S)N1` (centres undefined): the inhibition of growth at 250 µg/mL in test [3] is 98%. Besides, the MIC99 against Salmonella typhi (Salmonella enterica) is 250 µg/mL (≈ 489 µM); with Streptococcus pyogenes, 100 µg/mL (≈ 196 µM); in the test on Klebsiella pneumoniae it was 200 µg/mL (≈ 391 µM); against Escherichia coli, 200 µg/mL (≈ 391 µM); against Pseudomonas aeruginosa, 200 µg/mL (≈ 391 µM); in the test with Staphylococcus aureus, 100 µg/mL (≈ 196 µM). The compound also yielded an MIC99 against Bacillus subtilis of 100 µg/mL (≈ 196 µM). For the same compound, the MIC against Aspergillus clavatus was 500 µg/mL (≈ 978 µM); in the test with Aspergillus niger, 500 µg/mL (≈ 978 µM); in [1], 250 µg/mL (≈ 489 µM); against Candida albicans, 500 µg/mL (≈ 978 µM).

Take `CC1=C(c2nnc(/N=C3\C(=O)Nc4ccc(Br)cc43)s2)C(c2ccccc2)NC(=O)N1` (centres undefined): the inhibition of growth at 500 µg/mL in test [4] amounted to 98%. Also, the MIC99 against Salmonella typhi (Salmonella enterica) was 250 µg/mL (≈ 505 µM); against Streptococcus pyogenes, 100 µg/mL (≈ 202 µM); with Klebsiella pneumoniae, 200 µg/mL (≈ 404 µM); against Escherichia coli it was 250 µg/mL (≈ 505 µM); against Pseudomonas aeruginosa, 250 µg/mL (≈ 505 µM); in the test on Staphylococcus aureus, 100 µg/mL (≈ 202 µM). Further, the MIC99 against Bacillus subtilis stood at 100 µg/mL (≈ 202 µM). In addition, the MIC against Aspergillus clavatus was greater than 1000 µg/mL; in the test with Aspergillus niger, 500 µg/mL (≈ 1010 µM); in [1], 500 µg/mL (≈ 1010 µM); with Candida albicans, 500 µg/mL (≈ 1010 µM).

Regarding `O=C(N[C@H](CO)[C@H](O)c1ccc([N+](=O)[O-])cc1)C(Cl)Cl` [CHLORAMPHENICOL], the MIC99 against Salmonella typhi (Salmonella enterica), against Streptococcus pyogenes, in the test with Klebsiella pneumoniae, against Escherichia coli, in the test on Pseudomonas aeruginosa and in the test on Staphylococcus aureus was 50 µg/mL (≈ 155 µM) each time. Also, the MIC99 with Bacillus subtilis was 50 µg/mL (≈ 155 µM).

Regarding `CC1=C(c2nnc(/N=C3\C(=O)Nc4ccc(I)cc43)s2)C(c2ccccc2)NC(=S)N1` (centres undefined), the MIC99 stood at 250 µg/mL (≈ 448 µM) with Salmonella typhi (Salmonella enterica); 200 µg/mL (≈ 358 µM) against Streptococcus pyogenes; 200 µg/mL (≈ 358 µM) in the test on Klebsiella pneumoniae; 250 µg/mL (≈ 448 µM) against Escherichia coli; 250 µg/mL (≈ 448 µM) in the test on Pseudomonas aeruginosa; 200 µg/mL (≈ 358 µM) in the test with Staphylococcus aureus. The compound also yielded an MIC99 with Bacillus subtilis of 200 µg/mL (≈ 358 µM). Besides, the MIC was greater than 1000 µg/mL with Aspergillus clavatus, greater than 1000 µg/mL in the test with Aspergillus niger, 1000 µg/mL (≈ 1790 µM) in test [1] and greater than 1000 µg/mL in the test on Candida albicans. Moreover, the inhibition of growth at 1000 µg/mL in test [5] worked out at 98%.

On to NYSTATIN, for which the MIC in the test on Aspergillus clavatus, in the test on Aspergillus niger and with Candida albicans was 100 µg/mL throughout.

`CC1=C(c2nnc(/N=C3\C(=O)Nc4ccc([N+](=O)[O-])cc43)s2)C(c2ccccc2)NC(=O)N1` (centres undefined): the MIC99 against Salmonella typhi (Salmonella enterica) amounted to 200 µg/mL (≈ 433 µM); against Streptococcus pyogenes, 250 µg/mL (≈ 542 µM); against Klebsiella pneumoniae, 200 µg/mL (≈ 433 µM); in the test on Escherichia coli, 62.5 µg/mL (≈ 135 µM); with Pseudomonas aeruginosa, 100 µg/mL (≈ 217 µM); against Staphylococcus aureus, 200 µg/mL (≈ 433 µM). Further, the MIC99 against Bacillus subtilis came to 200 µg/mL (≈ 433 µM). The MIC came out at 500 µg/mL (≈ 1080 µM) against Aspergillus clavatus, 250 µg/mL (≈ 542 µM) in the test with Aspergillus niger, 62.5 µg/mL (≈ 135 µM) in test [1] and 250 µg/mL (≈ 542 µM) against Candida albicans. Also, the inhibition of growth at 62.5 µg/mL in [2] worked out at 99%.
